Screening results as filed in PubChem BioAssay.
In the library only some 2.6% were active in any assay of this set; here they are far more common.
MEKK2mut PB1 HTS = MEK5 binding signal on mutant MEKK2 PB1, primary screen, biochemical, multiplex bead flow cytometry, Alexa488-MEK5. Alexa488-MEK5 binding to MEKK2 mutant. percent response, % at 10 µM. hit rate 0.35% among 290,000; in the data active = percent response above about 24%, passing the limit was not always enough
Hep lipid drop = inhibitors of hepatocyte lipid droplet formation, primary screen, imaging, high-throughput imaging, BODIPY stain | AML12 mouse hepatocytes, oleate lipid droplets | hit rate 0.4% among 240,000 | inhibition, % at 6.5 µM;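 active = lipid droplet intensity inhibited by at least 50%, with more than 500 cells counted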
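Assay system: AML12 hepatocytes (mouse) / Also added: 100 µM oleic acid challenge / Times: overnight treatment with compound plus oleate / Detection: high-content imaging of BODIPY-stained droplets and DAPI nuclei / Evaluation: % inhibition of lipid droplet signal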
MEKK2wt PB1 HTS = modulators of MEK5 binding to wildtype MEKK2, primary screen, biochemical, multiplex bead flow cytometry, Alexa488-MEK5; Mitogen-activated protein kinase kinase kinase 2 (Homo sapiens), Q9Y2U5; binding response (% of control), % at 10 µM; Alexa488-MEK5 binding to MEKK2 WT; actives lie on both sides; hit rate 1.1% among 290,000; in the data active = binding response below about 67% or above about 130%
MEKK3 PB1 HTS = modulators of MEKK3-MEK5 PB1 binding, primary screen, biochemical, wildtype MEKK3, multiplex bead flow cytometry, Alexa488-MEK5. Mitogen-activated protein kinase kinase kinase 3 (Homo sapiens), Q99759. bead-based flow cytometry, Alexa488-MEK5 binding to MEKK3; actives lie on both sides; 0 = blocked by unlabeled MEK5, 100 = vehicle. binding response (% of control), % at 10 µM. hit rate 1.4% among 290,000. AID 1529, 2009;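 active = binding response more than 3 SD above or below the average of its plate-row segment, actives on both sides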;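 note: Alexa488 bead fluorescence after subtracting the streptavidin-only scavenger bead signal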
Lipid drop inh = hepatocyte lipid droplet accumulation inhibitors, confirmation, imaging, AML12 mouse hepatocytes, single concentration, high-content. shares compounds with Hep lipid drop. BODIPY lipid droplet imaging; droplets induced with 100 µM oleic acid. inhibition, % at 5.2 µM. hit rate 65% among 870. AID 463183, 2010;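 active = inhibition of lipid droplet metric at least 50%, with more than 300 cells in each of four replicates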;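 note: plate controls were DMSO with oleic acid for no effect and 5 µM Triacsin-C for full effect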
AML12 cytotox = AML12 hepatocyte cytotoxicity, counter-screen for hepatic lipid droplet formation project, imaging, DAPI nuclear morphology imaging. AID 463200, 2010. hit rate 3% among 870. shares compounds with Hep lipid drop. AML12 mouse hepatocytes; hits give high values; cells fed 100 µM oleate overnight. z-score at 5 µM; in the data active = z-score above about 6.3;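 note: compound exposure lasted overnight at 37 °C before fixation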
AML12 tox ATP = AML12 hepatocyte cytotoxicity, confirmation, cytotoxicity control for hepatic lipid droplet formation project, cell-based, single concentration | 530 tested, under 10 active | shares compounds with Hep lipid drop | cytotoxicity, % at 50 µM | AML12 mouse hepatocyte viability, ATP luminescence; cells loaded with 100 µM oleic acid;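 active = cytotoxicity above 50% in each of four replicates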;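 note: compound exposure lasted overnight at 37 °C before the ATP read; 0% = DMSO-treated cells and 100% = wells with no cells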
Numbers without * were called inactive; nt = no result given.

SMILES	MEKK2mut PB1 HTS	Hep lipid drop	MEKK2wt PB1 HTS	MEKK3 PB1 HTS	Lipid drop inh	AML12 cytotox	AML12 tox ATP
COc1ccc(-c2nc3c(c4nnc(SC(C)C(=O)Nc5ccc(C)cc5)n24)COC(C)(C)C3)cc1 (configuration not stated)	0	62*	102	131	79*	-0.77	-6
Cc1cc(C)c2c(NC(=O)CCl)nn(C)c2n1	-2	10	100	98	nt	nt	nt
Cc1cc(N2CCN(C)CC2)n2nc(-c3ccc(Cl)cc3)nc2n1	10	61*	97	110	22	-0.26	nt
COc1ccc(C2CC(c3cccs3)=NN2C(=O)c2ccc(Br)o2)cc1 (configuration not stated)	3	83*	97	106	93*	0.47	-11
CN(C)c1nc(N/N=C/c2c[nH]c3ccccc23)nc(N2CCOCC2)n1	7	131*	102	99	86*	22*	nt
CSc1ccc(CN2CCN(C3CCCC3)C(CCO)C2)cc1 (configuration not stated)	5	55*	105	101	-3	-0.55	nt
N#CC(c1ccc(Cl)cc1)c1ccc2c(C(F)(F)F)cc(C(F)(F)F)nc2n1 (configuration not stated)	11	59*	100	103	-68	6.2*	nt
CC(C)CC(=O)Nc1nnc(SCC(=O)NCc2ccco2)s1	2	-1	100	99	nt	nt	nt
C[C@H](N)C(=O)N1CCC(C(=O)N[C@@H](Cc2ccccc2)C(=O)Nc2ccc(F)cc2)CC1	-3	4	95	97	nt	nt	nt
C[C@]12CCC(O)CC1CCC1C2CC[C@]2(C)C(c3cc(C(F)(F)F)n[nH]3)CCC12 (some centres not stated)	0	-1	87	98	nt	nt	nt
O=C(Cc1ccc(Cl)c(Cl)c1)N1CCOCC1	-1	-6	101	98	nt	nt	nt
Cc1oc2c(cc(NS(=O)(=O)c3cccs3)c3ccccc32)c1C(=O)OC(C)C	3	68*	100	102	89*	0.021	5
O=C(CSCc1ccc(Br)cc1)NCc1ccccn1	-2	-1	97	103	nt	nt	nt
CCOc1ccc(-c2c(C(=O)N/N=C/c3cccc(Br)c3)nnn2-c2nonc2N)cc1	2	-6	101	104	nt	nt	nt
O=C1CC(/C=C/c2ccccc2)(C(=O)NC2CCCC2)N1c1ccc(S(=O)(=O)N2CCCC2)cc1 (configuration not stated)	-1	90*	99	100	84*	-0.81	nt
O=C(Nc1ccccc1)C(c1ccccc1)c1ccccc1	-2	nt	98	102	nt	nt	nt
O=C(Nc1ccc(Br)cc1)c1cccc(OC(=S)N2CCOCC2)c1	6	54*	108	103	89*	0.81	20
O=C(NC1CCN(S(=O)(=O)c2ccc(F)cc2)CC1)c1cccc(F)c1	9	-1	102	98	nt	nt	nt
COc1ccc(CNC(=O)CN2C(=O)NC(C)(c3cccc4ccccc34)C2=O)cc1OC (configuration not stated)	0	78*	103	99	105*	-0.25	14
CC(C)(C)c1ccc(S(=O)(=O)N2CCN(c3ccccn3)CC2)cc1	3	5	105	101	nt	nt	nt
N/C(Cc1ccc(Cl)cc1Cl)=N\OC(=O)c1ccc(Br)o1	-2	57*	94	93	2	-0.22	nt
COC(=O)CCC(=O)OC1(C)C(=O)C=C2C=C(C3CC3)N(c3ccccc3)C=C2C1=O (configuration not stated)	6	15	92	95	nt	nt	nt
O=C(CSC1=NCCS1)N1CCN(c2ccc(Cl)cc2)CC1	-6	nt	89	92	nt	nt	nt
O=C(c1ccc(Cl)cc1)C1CCN(C(=O)NC2CCCCC2)CC1	1	70*	100	100	85*	-0.19	10
CCOc1ccc(CCNC(=O)c2c(C)nn(-c3ccccc3)c2Cl)cc1OCC	3	52*	102	101	72*	-0.47	8
C#CCOCCOCCOCCNc1nc(N2CCOCC2)nc(N2CCN(C(=O)[C@H](Cc3cc4ccccc4[nH]3)n3cc([C@@H](N)Cc4ccc(O)cc4)nn3)CC2)n1	14	-2	123	109	nt	nt	nt
